According to the RNAGym collection of RNA variant scans (doi:10.1126/science.aae0568):
This sample holds only a part of the variants without activity.

B1: tRNA (parent)
chain: GUUCCGUUGGCGUAAUGGUAACGCGUCUCCCUCCUAAGGAGAAGACUGCGGGUUCGAGUCCCGUACGGAACG

Variants of: B1
Assay: yeast fitness relative to wild type (ratio to wild type); higher = fitter; tRNA-Arg(CCU), competitive growth, 37 C, YPD
How it was run: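 Amplicons of the tRNA-Arg(CCU) gene were sequenced, 100-nucleotide paired-end, from the start population and from each end population of a pooled yeast competition. The competition, in six parallel replicates, lasted 24 hours in YPD at 37°C. Fitness relative to wild type was calculated from changes in genotype frequencies. Genotypes had to have ≥ 100 starting reads, and estimates < 0.5 were set to 0.5.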

Variant | yeast fitness
GUUCCGUUGGAGUAAUGGAAACGCGUCUACCACCUAAGGAGAAGACUGCGGGUCGGAGUGCCGUGCGGAACG [C11A U19A C29A U32A U54C C55G C60G A65G] | ≤ 0.5
GUUCCGUUGGAGUAAUGGUAACGCGACUCCCUCCUAAGGAGAAGACUGCGGGUUCGAGUCCCGUACGGAACG [C11A U26A] | 0.687
GUUCCGUUGGAGAAAUGGUUACGCGUCUCCCUCCUAAGGAGAAGACUGCGGGUUCGAGUCCCGUACGGAACG [C11A U13A A20U] | ≤ 0.5
GUUCCGUUGGAGUAAUGGUAACGCGUCGCCCUCUUAAGGAGAAGACUGCGGGUUCGAGUCCCGUACAGAACG [C11A U28G C34U G67A] | ≤ 0.5
GUUCCGUUGGAGUAAUGGUAACGCGCCUGCUUCCUAAGGAGAAGACUGCGGCUUAGAGGCCCGUACGGAACG [C11A U26C C29G C31U G52C C55A U59G] | ≤ 0.5
GUUCCGUUGGAGAAAUGGUGACGCGUCUCCCUCCUAAGGAGAAGACUGCGGGUUCGAGUCCCGUACGCCACG [C11A U13A A20G G68C A69C] | 0.626
GUUCCGUUGGAGUAAUGGCAUCGCGUCUCCCUCCUAAGGAGAUGACUGCGGGUUCGACUACCGUAUGGAACG [C11A U19C A21U A43U G58C C60A C66U] | 0.531
GUUCCGUUGGAGUAACGGUAACGCGUCUCCCGCCUAAGGAGAAGACUGGGGGUUAGAGUCCCGUACGGAACG [C11A U16C U32G C49G C55A] | 0.546
GUUCCGUUGGAGUAAUGGGAACGCGUCUCCCUCCUGAGGAGAAGACUGCGGGUCCGAGUCCCGUUCGGAACG [C11A U19G A36G U54C A65U] | 0.538
GUUCCGUUGGAGUAAUGGCAACGCGUCUCCCUCCUAAGGAGAAGACUGCGGGUUCGAGUCCCGUACGGAACG [C11A U19C] | 0.706
GUUCCGUUGGAGAAAUGGUAACGCGUCUCCGUCCUAAGGAGAAGACUGCGGGUUCGAGUCCCGUACGGAACG [C11A U13A C31G] | 0.608
GUUCCGUUGGAGUAAUGGUAACGCGUCUCCCAUCUAAGGAGAAGACUGCGGGUUCGAGUCCCGUAAGGAACG [C11A U32A C33U C66A] | ≤ 0.5
GUUCCGUUGGAGUAACGCUAACGCGUCUCCCUCCUAAGGAGAAGCCUGCGGGUUCGCGUCCCGUACGAAACG [C11A U16C G18C A45C A57C G68A] | ≤ 0.5
GUUCCGUUGGAGUAACGGUAACGCGUCCCCCGCCUAAGGAGAAGACUGGGGGUUAGAGUCCCGUACGGAACG [C11A U16C U28C U32G C49G C55A] | ≤ 0.5
GUUCCGUUGGAGUAAUGGUAACGCGUCGCCCUACUAAGGAGCAGACUGCGGGUUCGAGUCCCGUUCGGAACG [C11A U28G C33A A42C A65U] | ≤ 0.5
GUUCCGUUGGAGUAAUGGCAACGCGCCUCCCUCCUAAGGUGAACAUUGCGGGUUCGAGUCCCGGACGGAACG [C11A U19C U26C A40U G44C C46U U64G] | 0.514
GUUCCGUUGGAGUAACGGUAACGCGUCUCCCGCCUAAGGAGAAGACUGCGGGUUCGAGUCCCGGACGGAACG [C11A U16C U32G U64G] | ≤ 0.5
GUUCCGUUGGAGAAAUGGUUACGCGUCUCCCUCCUAAGGAGAAGACUGCGGGUUCGAGUCCCAUUCGGAACG [C11A U13A A20U G63A A65U] | ≤ 0.5
GUUCCGUUGGAGUAAUGGUAACGCGUCUCCCCCCUAAGGAGAAGACUGCGGGUUCGAGUCCCGUACAGAACG [C11A U32C G67A] | 0.606

Variant | yeast fitness
GUUCCGUUGGAGCAAUGGUAACGCGUAUCCCUCCUAAGGAGAAGACUGCGGGUUCGAGUCCCAUACGGAACG [C11A U13C C27A G63A] | ≤ 0.5
GUUCCGUUGGAGUAAUGGCAACGCGUCUCCUUCCUAAGGAGAAGACUGCGGGAUCGAGUCCCGUACGGAACG [C11A U19C C31U U53A] | ≤ 0.5
GUUCCGUUGGAGUAAUGGUAACGCGUCCCCCUCCUAAGGAGAAGAAUGCGGGUUUGAGUCUCGUACGGAACG [C11A U28C C46A C55U C61U] | ≤ 0.5
GUUCCGUUGGAGUAAUGGUAACGCGUCUCCCUCCAAAGGAGAAGACUGCGGAUUCGAGUCCCGUACGGAACG [C11A U35A G52A] | ≤ 0.5
GUUCCGUUGGAGUAAUGGUAACGCGUCUCCCUCCUAAGGAGAAGACUGCGGGUUCGAGUCCCGUACGCAACG [C11A G68C] | 0.656
GUUCCGUUGGAGGAAUGGUAACGCGUCUCCCUCCUAAGGAGAAGACUGCGGGUUAGAGUCCCGUACGGAACG [C11A U13G C55A] | 0.659
GUUCCGUUGGAGUAAUGGUAACGCGUCUCCCUCCAACGGAGAGGACUGCGGGUUCGAGUCCCGUACGGAACG [C11A U35A A37C A43G] | 0.511
GUUCCGUUGGAGAAAUGGUAACGCGUCUCCCUCCUAAGGAGUAGACUGCGGGUUAGAGUCCCGUACGGAACG [C11A U13A A42U C55A] | ≤ 0.5
GUUCCGUUGGAGUAAUGGUAACGCGUCUCCCUCCAAUGGAGAAGACUGCGGGUUCGAGUCCCGUACGGAACG [C11A U35A A37U] | ≤ 0.5
GUUCCGUUGGAGUAAUGGUAACGCGUCUCCCCCCUAAGGAGAAGACUGCGGGUUCGAGUCCCGUACGGAACG [C11A U32C] | 0.739
GUUCCGUUGGAGUAAUGGGAACGCGUCUCCCUCCUGAGGAGAAGACUGCGGGUUCGAGUCCAGUACGGCACG [C11A U19G A36G C62A A69C] | ≤ 0.5
GUUCCGUUGGAGUAAUGGUAACGCGUCUCCCUCCGAAGGAGAAGAAUGUGGGUUCGAGUUCCGUACGGAACG [C11A U35G C46A C49U C60U] | ≤ 0.5
GUUCCGUUGGAGUAAUGGUAACGCGUCUCCCAUCUAAGGAGAAGACAGCGGGUUCGAGUCCCGUACGGAACG [C11A U32A C33U U47A] | ≤ 0.5
GUUCCGUUGGAGUAAUGGUAACGCGUCUCCCACAUAAGGAGAAGACUGCGGGUUCGAGUCCCGUCCGGAACG [C11A U32A C34A A65C] | ≤ 0.5
GUUCCGUUGGAGUAAUGGUAACGCGUCGCCCUCUUAAGGAGAAGACUGCGGGUUCGAGUCCCGUACGGAACG [C11A U28G C34U] | ≤ 0.5
GUUCCGUUGGAGUAACGCUAACGCGUCUCCCUCCUAAGGAGAAGCCUGCGGGUUCGCGUCCCGUACACAACG [C11A U16C G18C A45C A57C G67A G68C] | ≤ 0.5
GUUCCGUUGGAGUAAUGGUAACGCGUCUCCCUCCAAAGGAGAAGACUGCGGGAUCGAGUCCCGUACGGAACG [C11A U35A U53A] | ≤ 0.5
GUUCCGUUGGAGUAAUGGAAACGCGUCUCCCUCCUAAGGAGAAGACUGCGGAUUCGAGUCCCGUACGGAACG [C11A U19A G52A] | ≤ 0.5
GUUCCGUUGGAGUAAUGGUAACGCGUCUCCCUCCGAAGGAGAAGACUGCGGGUUCGAGUCCCGUACAGAACG [C11A U35G G67A] | 0.52
